Here are results for four compounds from ChEMBL document CHEMBL1124309, “Toward the synthesis of isozyme-specific enzyme inhibitors. Potent inhibitors of rat methionine adenosyltransferases. Effect of one-atom elongation of the ribose-P alpha bridge in two covalent adducts of L-methionine and beta,gamma-imido-ATP” (J Med Chem, 1988).

Experiment [1] addresses T1, S-adenosylmethionine synthetase (MAT 1 and MAT 2) (Rattus norvegicus, UniProt P13444+P18298). In words: Inhibition constant of Met varied compound was measured on M-2 variant methionine adenosyltransferase in rat kidney. The method, boiled down:
(§1)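 L-[methyl-14C]methionine varied at six to eight levels, (0.5-4.0)×KM, with MgATP fixed at 2 mM for both M-2 and M-T; two inhibitor levels plus control. Incubations run in duplicate for 10 min at 37 °C, pH 8.2 Tris buffer with KCl, MgCl2 and DTT. Product on phosphocellulose discs counted by scintillation; no-ATP blanks. Ki from replots of double-reciprocal slopes/intercepts.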

Experiment [2] addresses T1, S-adenosylmethionine synthetase (MAT 1 and MAT 2). In words: Inhibition constant of ATP varied compound was measured on M-2 variate methionine adenosyltransferase in rat kidney. The procedure, abridged: (§2)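 Rat M-2 enzyme; MgATP varied at six to eight levels, (0.5-4.0)×KM, with L-[methyl-14C]methionine fixed at 60 μM; two inhibitor levels plus no-inhibitor control. 10 min, 37 °C, pH 8.2 Tris/KCl/MgCl2/DTT buffer, duplicates. Acid-stopped; product on phosphocellulose discs counted by scintillation; no-ATP blanks. Ki from slope/intercept replots of double-reciprocal plots.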

For experiment [3] the target is unchanged. Briefly: Inhibition constant of Met varied compound was measured on MT variant methionine adenosyltransferase in rat ascitic hepatoma cells. The format is cell-based. The procedure, abridged: as §1
For experiment [4] the target is unchanged. Briefly: Inhibition constant of ATP varied compound was measured on MT variant methionine adenosyltransferase in rat ascitic hepatoma cells. The format is cell-based. The procedure, abridged: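 M-T variant; MgATP varied at six to eight levels, (0.5-4.0)×KM, with L-[methyl-14C]methionine fixed at 120 μM; two inhibitor levels plus uninhibited control. Duplicate 10-min incubations at 37 °C in pH 8.2 Tris/KCl/MgCl2/DTT. Stopped with HClO4-methionine; labelled product bound to phosphocellulose discs, scintillation counted; no-ATP blanks. Ki by replotting double-reciprocal slopes/intercepts.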

The target is the same in experiment [5]. In words: Inhibition constant of ATP varied compound was measured on M-2 variate Methionine adenosyltransferase in rat kidney. The method, boiled down: as §2
Experiment [6] has the same target. In words: Inhibition constant of Met varied compound was measured on M-2 variant Methionine adenosyltransferase in rat kidney. The method, boiled down:
as §1

Consider `Nc1ncnc2c1ncn2[C@@H]1O[C@H](CC(CSCC[C@H](N)C(=O)O)OP(=O)(O)OP(=O)(O)NP(=O)(O)O)[C@@H](O)[C@H]1O` (stereo partly specified), for which the Ki in experiment [1] stood at 2200 nM; in experiment [2], 390 nM; in experiment [3] it was 2700 nM; in experiment [4], 630 nM.

In the case of `Nc1ncnc2c1ncn2[C@@H]1O[C@H]([C@@H](CNP(=O)(O)OP(=O)(O)OP(=O)(O)O)SCCC(N)C(=O)O)[C@@H](O)[C@H]1O` (stereo partly specified), the Ki in experiment [1] amounted to 3000 nM; in experiment [2] it was 360 nM; in experiment [3], 2300 nM; in experiment [4], 270 nM.

In the case of `Nc1ncnc2c1ncn2[C@@H]1O[C@H](C(CCOP(=O)(O)OP(=O)(O)NP(=O)(O)O)SCCC(N)C(=O)O)[C@@H](O)[C@H]1O` (stereo partly specified), the Ki is 2100 nM in experiment [1], 440 nM in experiment [2], 1500 nM in experiment [3] and 810 nM in experiment [4].

On to `Nc1ncnc2c1ncn2[C@@H]1O[C@H]([C@H](CSCCC(N)C(=O)O)OP(=O)(O)OP(=O)(O)NP(=O)(O)O)[C@@H](O)[C@H]1O` (stereo partly specified), for which the Ki in experiment [3] was 670 nM; in experiment [4], 210 nM; in experiment [5] it was 130 nM; in experiment [6] it was 650 nM.

As a reminder, the Ki is a measure of affinity in units of concentration, obtained from inhibition or displacement. The low end stands for tighter binding, the high end for weaker binding.
